According to ChEMBL document CHEMBL1649552 (2009):
Converted amounts (≈) assume the structure as drawn.

Assays:
Assay type in all cases: functional
[1] = tested on: Staphylococcus aureus; assay: Antibacterial activity against methicillin-susceptible Staphylococcus aureus by CLSI M100-S17 method
[2] = tested on: Staphylococcus aureus; assay: Antibacterial activity against methicillin-susceptible Staphylococcus aureus assessed as susceptible isolates by CLSI M100-S17 method
[3] = tested on: Staphylococcus aureus; assay: Antibacterial activity against methicillin-susceptible Staphylococcus aureus assessed as intermediate isolates by CLSI M100-S17 method
[4] = tested on: Staphylococcus aureus; assay: Antibacterial activity against methicillin-resistant Staphylococcus aureus by CLSI M100-S17 method
[5] = tested on: Staphylococcus epidermidis; assay: Antibacterial activity against methicillin-susceptible Staphylococcus epidermidis by CLSI M100-S17 method
[6] = tested on: Staphylococcus epidermidis; assay: Antibacterial activity against methicillin-susceptible Staphylococcus epidermidis assessed as susceptible isolates by CLSI M100-S17 method
[7] = tested on: Staphylococcus epidermidis; assay: Antibacterial activity against methicillin-susceptible Staphylococcus epidermidis assessed as intermediate isolates by CLSI M100-S17 method
[8] = tested on: Staphylococcus epidermidis; assay: Antibacterial activity against methicillin-resistant Staphylococcus epidermidis by CLSI M100-S17 method
[9] = tested on: Streptococcus pneumoniae; assay: Antibacterial activity against Streptococcus pneumoniae by CLSI M100-S17 method
[10] = tested on: Streptococcus pneumoniae; assay: Antibacterial activity against Streptococcus pneumoniae assessed as susceptible isolates by CLSI M100-S17 method
In short: (§1)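 CLSI broth microdilution on clinical isolates, using frozen in-house-prepared panels of test and comparator agents. MICs were read after 20 to 24 h incubation at 35°C in ambient air. Susceptible/intermediate categories were assigned by CLSI M100-S17 guidelines.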

[11] = tested on: Streptococcus pyogenes; assay: Antibacterial activity against Streptococcus pyogenes by CLSI M100-S17 method
[12] = tested on: Streptococcus pyogenes; assay: Antibacterial activity against Streptococcus pyogenes assessed as susceptible isolates by CLSI M100-S17 method; in short: as §1
[13] = tested on: Streptococcus agalactiae; assay: Antibacterial activity against Streptococcus agalactiae by CLSI M100-S17 method
[14] = tested on: Streptococcus agalactiae; assay: Antibacterial activity against Streptococcus agalactiae assessed as susceptible isolates by CLSI M100-S17 method; in short: as §1
[15] = tested on: Enterococcus faecalis; assay: Antibacterial activity against Enterococcus faecalis by CLSI M100-S17 method
[16] = tested on: Enterococcus faecalis; assay: Antibacterial activity against Enterococcus faecalis assessed as susceptible isolates by CLSI M100-S17 method
[17] = tested on: Enterococcus faecalis; assay: Antibacterial activity against Enterococcus faecalis assessed as intermediate isolates by CLSI M100-S17 method
[18] = tested on: Enterococcus faecalis; assay: Antibacterial activity against Enterococcus faecalis assessed as resistant isolates by CLSI M100-S17 method
[19] = tested on: Enterococcus faecium; assay: Antibacterial activity against Enterococcus faecium by CLSI M100-S17 method
[20] = tested on: Enterococcus faecium; assay: Antibacterial activity against Enterococcus faecium assessed as susceptible isolates by CLSI M100-S17 method
[21] = tested on: Enterococcus faecium; assay: Antibacterial activity against Enterococcus faecium assessed as intermediate isolates by CLSI M100-S17 method
[22] = tested on: Enterococcus faecium; assay: Antibacterial activity against Enterococcus faecium assessed as resistant isolates by CLSI M100-S17 method

CC(=O)NC[C@H]1CN(c2ccc(N3CCOCC3)c(F)c2)C(=O)O1 [LINEZOLID]
MIC50 [1]: 2 µg/mL (≈ 5.93 µM) | MIC90 [1]: 2 µg/mL (≈ 5.93 µM) | Activity [2]: 100% | Activity [3]: 0% | MIC50 [4]: 2 µg/mL (≈ 5.93 µM) | MIC90 [4]: 4 µg/mL (≈ 11.9 µM) | MIC50 [5]: 0.5 µg/mL (≈ 1.48 µM) | MIC90 [5]: 1 µg/mL (≈ 2.96 µM) | Activity [6]: 100% | Activity [7]: 0% | MIC50 [8]: 1 µg/mL (≈ 2.96 µM) | MIC90 [8]: 1 µg/mL (≈ 2.96 µM) | MIC50 [9]: 0.5 µg/mL (≈ 1.48 µM) | MIC90 [9]: 1 µg/mL (≈ 2.96 µM) | Activity [10]: 100% | MIC50 [11]: 1 µg/mL (≈ 2.96 µM) | MIC90 [11]: 1 µg/mL (≈ 2.96 µM) | Activity [12]: 100% | MIC50 [13]: 1 µg/mL (≈ 2.96 µM) | MIC90 [13]: 1 µg/mL (≈ 2.96 µM) | Activity [14]: 100% | MIC50 [15]: 2 µg/mL (≈ 5.93 µM) | MIC90 [15]: 2 µg/mL (≈ 5.93 µM) | Activity [16]: 98.7% | Activity [17]: 1.3% | Activity [18]: 0% | MIC50 [19]: 2 µg/mL (≈ 5.93 µM) | MIC90 [19]: 2 µg/mL (≈ 5.93 µM) | Activity [20]: 91.4% | Activity [21]: 8.6% | Activity [22]: 0%
